pIC50: −log10 of the molar value. Converted amounts (≈) assume the structure as drawn.
Columns and labels:
A549 = test: Cytotoxicity against human A549 cells; type: cell-based
[1] = test system: Mycobacterium tuberculosis; test: Antimycobacterial activity against Mycobacterium tuberculosis H37Rv ATCC 27294 after 7 days by broth microdilution method; type: functional; conditions: H37Rv ATCC 27294, 168 h
[2] = Aqueous solubility of the compound in 0.1 M sodium phosphate buffer at pH 7.4 after 24 hrs; type: physicochemical
Haemophilus influenzae = test: Antibacterial activity against Haemophilus influenzae by broth microdilution method; type: functional
Escherichia coli = test: Antibacterial activity against Escherichia coli by broth microdilution method; type: functional
Streptococcus pneumoniae = test: Antibacterial activity against Streptococcus pneumoniae by broth microdilution method; type: functional
Staphylococcus aureus = test: Antibacterial activity against Staphylococcus aureus by broth microdilution method; type: functional
[3] = Intrinsic clearance in human microsomes; type: ADME, Microsome
Outline: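 Intrinsic clearance was measured in human microsomal preparations and is reported in µl/min/mg.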

[4] = Fraction unbound in human plasma after 5 hrs by rapid equilibrium dialysis method; type: ADME, cell-free
[5] = Lipophilicity, log D of the compound in 0.01 M sodium phosphate at pH 7.4 after 5 hrs by shake-flask technique; type: physicochemical
[6] = Fraction unbound in mouse plasma after 5 hrs by rapid equilibrium dialysis method; type: ADME, cell-free
[7] = Intrinsic clearance in mouse microsomes; type: ADME, Microsome
[8] = test system: Mycobacterium tuberculosis; test: Cidality activity against Mycobacterium tuberculosis H37Rv ATCC 27294 assessed as log reduction in bacterial numbers up to 28 days; type: functional, organism-based
Outline: (§1)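 Replicating Mtb grown aerobically in Middlebrook 7H9 broth and exposed to a range of compound concentrations up to 32 µg/mL. Bacterial numbers were followed over time as kill kinetics, and the result is expressed as log reduction in bacterial numbers.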

[9] = test system: Mycobacterium tuberculosis; test: Cidality activity against Mycobacterium tuberculosis H37Rv ATCC 27294 assessed as log reduction in bacterial numbers at 32 ug/mL up to 28 days; type: functional; outline: as §1

| SMILES | MIC [1] | solubility at 24 h [2] | also measured |
| --- | --- | --- | --- |
| NC(=O)c1nccn2cc(-c3cccc(-c4cncc(OC[C@H]5CCCO5)c4)c3)nc12 | 6.25 µM | 40 µM (≈ 16.6 µg/mL) | pIC50 (A549): < 4.00 |
| NC(=O)c1cccn2cc(-c3cccc(-c4cncc(OCC(F)F)c4)c3)nc12 | 3.12 µM | < 1 µM | MIC (Haemophilus influenzae): > 200 µM; pIC50 (A549): < 4.00; MIC (Escherichia coli): > 200 µM; MIC (Streptococcus pneumoniae): > 200 µM; MIC (Staphylococcus aureus): > 200 µM |
| NC(=O)c1cccn2cc(-c3cccc(-c4cncc(OC[C@H]5CCCO5)c4)c3)nc12 | 0.25 µg/mL | 5.3 µM (≈ 2.2 µg/mL) | MIC (Haemophilus influenzae): > 200 µM; MIC (Escherichia coli): > 200 µM; MIC (Streptococcus pneumoniae): > 200 µM; MIC (Staphylococcus aureus): > 200 µM |
| COc1ccn2cc(-c3cccc(-c4cncc(OC[C@H]5CCCO5)c4)c3)nc2c1C(N)=O | 1 µg/mL | 120 µM (≈ 53.3 µg/mL) |  |
| COc1cncc(-c2cccc(-c3nc4c(C(N)=O)cccc4o3)c2)c1 | 2 µg/mL | 2 µM (≈ 0.691 µg/mL) |  |
| COc1cncc(-c2cc(-c3cn4cccc(C(N)=O)c4n3)ccc2F)c1 | > 32 µg/mL | < 1 µM |  |
| CN(C)CCOc1cncc(-c2cccc(-c3cn4cccc(C(N)=O)c4n3)c2)c1 | 16 µg/mL | 320 µM (≈ 128 µg/mL) | microsomal CLint [3]: 47 µL/min/mg; fraction unbound at 5 h [4]: 0.073 |
| COc1cncc(-c2cccc(-c3nc4c(C(N)=O)cccn4n3)c2)c1 | 2 µg/mL | 18 µM (≈ 6.22 µg/mL) |  |
| COc1ccn2cc(-c3cccc(-c4cncc(O[C@H]5CCOC5)c4)c3)nc2c1C(N)=O | 12.5 µM | 600 µM (≈ 258 µg/mL) | pIC50 (A549): < 4.00 |
| COc1cncc(-c2cccc(-c3cn4ccc(OC)c(C(N)=O)c4n3)c2)c1 | 2 µg/mL | 40 µM (≈ 15 µg/mL) | logD at 5 h [5]: 2.3; microsomal CLint [3]: 56 µL/min/mg; fraction unbound at 5 h [6]: 0.049; microsomal CLint [7]: 48 µL/min/mg; fraction unbound at 5 h [4]: 0.02 |
| COc1cncc(-c2cccc(-c3nc4c(C(N)=O)cccc4[nH]3)c2)c1 | 4 µg/mL | 3 µM (≈ 1.03 µg/mL) |  |
| COc1cncc(-c2cc(-c3cn4cccc(C(N)=O)c4n3)ccn2)c1 | 16 µg/mL | 22 µM (≈ 7.6 µg/mL) |  |
| COc1cncc(-c2cncc(-c3cn4cccc(C(N)=O)c4n3)c2)c1 | > 32 µg/mL | 3.5 µM (≈ 1.21 µg/mL) |  |
| NC(=O)c1cccn2cc(-c3cccc(-c4cccc(F)c4)c3)nc12 | 16 µg/mL | < 1 µM |  |
| CNC(=O)c1cccn2cc(-c3cccc(-c4cncc(OC)c4)c3)nc12 | 2 µg/mL | 5.5 µM (≈ 1.97 µg/mL) |  |
| COc1cncc(-c2cccc(-c3cn4ccnc(C(N)=O)c4n3)c2)c1 | 12.5 µM | 10 µM (≈ 3.45 µg/mL) | pIC50 (A549): < 4.00; fraction unbound at 5 h [6]: 0.04; microsomal CLint [7]: 58 µL/min/mg |
| CCN(CC)CCNC(=O)c1cccn2cc(-c3cccc(-c4cncc(OC)c4)c3)nc12 | 4 µg/mL | > 2460 µM |  |
| COc1cncc(-c2cccc(-c3cn4cccc(C(=O)N(C)C)c4n3)c2)c1 | > 32 µg/mL | 10 µM (≈ 3.72 µg/mL) |  |
| COc1cncc(-c2cccc(-c3cn4cccc(C(N)=O)c4n3)c2)c1 | 0.5 µg/mL | < 1 µM | fraction unbound at 5 h [6]: 0.019; microsomal CLint [7]: 113 µL/min/mg |
| NC(=O)c1cccn2cc(-c3cccc(-c4cncc(OCCF)c4)c3)nc12 | 0.78 µM | 16 µM (≈ 6.02 µg/mL) | MIC (Haemophilus influenzae): > 200 µM; pIC50 (A549): < 4.00; logD at 5 h [5]: 3.7; MIC (Escherichia coli): > 200 µM; microsomal CLint [3]: 75 µL/min/mg; fraction unbound at 5 h [4]: 0.01; MIC (Streptococcus pneumoniae): > 200 µM; MIC (Staphylococcus aureus): > 200 µM |
| COc1cccc(-c2cccc(-c3cn4cccc(C(N)=O)c4n3)c2)c1 | 2 µg/mL | < 1 µM | Activity [8]: Dose-dependent effect; log10cfu [9]: 2 |
